We go through six compounds from article PMC3817951 (Journal of immunology (Baltimore, Md. : 1950), 2013).

Data set [1] relates to murine iNKT hybridoma N38-2C12 (Vα14Vβ8.2b). Briefly: In vitro stimulation of iNKT hybridoma 2C12 with glycolipid pulsed BMDCs. It counts as cell-based, mouse. The note with it: for IL-2 production (ELISA): BMDCs loaded 100 ng/ml for 20 h, co-culture with 2C12 for 16 hours. The gist of the method:
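Hybridoma kept in cDMEM (DMEM, 10% FCS, glutamine, pen/strep, 2-mercaptoethanol). BMDCs grown 10 days with GM-CSF, pulsed 20 h with 100 ng/ml glycolipid. 5×10^4 hybridoma cells plus 10^5 BMDCs at 37°C. Secreted IL-2 by ELISA at 16 h (n=6). Intracellular IL-2 at 4 h. TCRβ by flow at 24 h with CD45.1 BMDCs, gated CD45.2+CD45.1−7AAD−.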
In general terms: An ELISA detects its analyte on a solid surface through an enzyme-linked reagent.

In data set [2] the test system is iNKT cells. It counts as in vivo, C57BL/6 mice. The note with it: for IFN-γ levels (Figure 2 panel b, IL-12 panel): at 16 hours.
In data set [3] the test system is TCR. Briefly: Surface plasmon resonance: TCR binding to mCD1d-glycolipid complexes. The arrangement: species or system mouse. The note with it: for Kd: SPR, TCR towards glycolipid presented by mCD1d, 25°C, Langmuir 1:1 model. The procedure, abridged: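 Biotinylated birA-tagged mouse CD1d loaded overnight with 6-fold molar excess glycolipid (DMSO stock 1 mg/ml). 500–600 RU of complex captured on streptavidin chip. TCR injected at 0.0156–2 μM in 10 mM Hepes, 150 mM NaCl, 3 mM EDTA, pH 7.4, for 1.5–3 min. Dissociation 45 min at 25°C. Empty-CD1d reference subtracted, Langmuir 1:1 fit. Three runs, separate TCR preparations.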

Data set [4] relates to B16 melanoma cells. Briefly: B16 melanoma lung metastasis model. The data set is classed as in vivo, mice. The note with it: 10 000 BMDCs loaded with glycolipid. The gist of the method: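 C57BL/6 mice aged 5–12 weeks. B16 cells grown in advanced RPMI with 10% FCS, glutamine and pen/strep, lifted with cell dissociation buffer and washed twice. 2x10^5 or 4x10^5 cells were injected i.v. into the tail vein within 30 min of harvest. Glycolipid-pulsed BMDCs given i.v. (6x10^4 or 1x10^4). Mice killed at day 14 and lungs removed for scoring.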

The test system of data set [5] is iNKT cells. It counts as in vivo, C57BL/6 mice. The note with it: for serum IFN-γ levels / serum IL-12 levels: 16 hours after injection of 5 μg glycolipid (i.p.). The procedure, abridged: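 C57BL/6 mice aged 5–12 weeks received 5 μg glycolipid i.p. in PBS. Glycolipid solubilised in PBS or vehicle (sucrose/deoxycholate/Tween 20), heated 20 min at 80°C, sonicated 10 min. Serum cytokines measured 16 h after injection. Mean ± s.e.m. of at least sixteen mice, pooled from two independent experiments.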

In data set [6] the test system is human iNKT cells. It counts as cell-based. The gist of the method: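 Sorted, expanded iNKT cells from healthy adult donors. Autologous PBMCs isolated by density centrifugation, incubated overnight with glycolipid (100 ng/ml), washed and irradiated (40 Gy). 5x10^4 iNKT cells cultured with 10^5 PBMCs in RPMI 1640 plus 10% human AB serum, pyruvate, non-essential amino acids and pen/strep. Supernatant cytokines at 24 h by cytometric bead array. Data pooled from two experiments, two donors.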

In data set [7] the test system is spleen DCs (CD11c CD11b double positive). The data set can be described thus: Co-stimulatory marker expression on spleen DCs. It counts as in vivo, mouse.
Data set [8] concerns CD1d. The note with it: compared with CD1d-α-GalCer complexes; cited from earlier work.
Data set [9] deals with CD1d. Briefly: Cellular assay of stability of the glycolipid-CD1d complex. The data set is classed as cell-based, mouse. The note with it: BMDCs loaded 100 ng/mL 20 hours, wash-off 4h to 48h. The gist of the method:
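BMDCs grown 10 days with GM-CSF, then pulsed 20 h with 100 ng/mL glycolipid and washed. Cells were held in medium for 4–48 h, and released glycolipid was washed off. They were then co-cultured with 2C12 hybridoma (5×10^4 hybridoma:10^5 BMDCs, cDMEM, 37°C). IL-2 in the medium, normalised to the 4 h point, indicates remaining loaded CD1d. Mean ± s.e.m., n=6.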

The mark [10] stands for this setting: 600 000 glycolipid-pulsed BMDCs, at 16 and 24 hours.
[11] abbreviates: 600 000 glycolipid-pulsed BMDCs.
[12] abbreviates: 10 000 pulsed BMDCs, 16 hours, compared to NU-α-GalCer and α-GalCer.
Where [13] appears, read: 100 ng/ml loading, 24hrs, compared to α-GalCer.

A word on the Kd: it is the free concentration of one partner at which half of the binding sites on the other are occupied at equilibrium, for simple one-to-one binding.

SMILES strings stand for the structures. “And” between values parts separate entries of the source, which are not always exact repeats. Equal values may be shown once. “Also recorded” adds a separate entry of the source. Read-outs that look alike come from different tables or passages of the source.

Take `CCCCCCCCCCCCCCCCCCCCCCCCCC(=O)N[C@@H](CO[C@H]1O[C@H](COC(=O)Nc2ccc(Cl)cc2)[C@H](O)[C@H](O)[C@H]1O)[C@H](O)[C@H](O)CCCCCCCCCCCCCC` [4ClPhC-α-GalCer, α-GalCer-6″-(4-chlorophenyl)carbamate]: the “IL-2 production (ELISA)” value in data set [1] is recorded as “significantly differ from α-GalCer”. Moreover, in data set [2] (setting [10]), the “serum IFN-γ levels” value is on record as “significantly higher compared to NU-α-GalCer”. The “IFN-γ levels (Figure 2 panel b, IL-12 panel)” value in data set [2] (setting [11]) was “significantly higher compared to α-GalCer”. In data set [3] (49 nM vs. 25 nM), this compound returned a reduced binding affinity of 2 fold. Moreover, the Kd in [3] worked out at 49.3 ± 0.3 nM.
As for `CCCCCCCCCCCCCCCCCCCCCCCCCC(=O)N[C@@H](CO[C@H]1O[C@H](COC(=O)Nc2cccc3ccccc23)[C@H](O)[C@H](O)[C@H]1O)[C@H](O)[C@H](O)CCCCCCCCCCCCCC` [NC-α-GalCer, α-GalCer-6″-(1-naphthyl)carbamate], the “IL-2 production (ELISA)” value in data set [1] is recorded as “significantly differ from α-GalCer”. Also, the Kd in data set [3] is 37 nM and 37.1 nM.
Turning to `CCCCCCCCCCCCCCCCCCCCCCCCCC(=O)N[C@@H](CO[C@H]1O[C@H](CNC(=O)Nc2cccc3ccccc23)[C@H](O)[C@H](O)[C@H]1O)[C@H](O)[C@H](O)CCCCCCCCCCCCCC` [NU-α-GalCer, α-GalCer-6″-(1-naphthyl)urea], the “IL-2 production (ELISA)” value in data set [1] is on record as “higher IL-2 levels; also recorded: significantly differ from α-GalCer”. The “serum IFN-γ levels” value in [2] (setting [10]) is “significantly higher compared to α-GalCer”; in data set [5], “significantly lower; also recorded: comparable or slightly lower”. Further, the “IFN-γ levels (Figure 2 panel b, IL-12 panel)” value in data set [2] (setting [11]) is on record as “significantly higher compared to α-GalCer”. Besides, in [4], the “lung nodules / anti-metastatic activity” value is “significantly stronger compared to α-GalCer”.
Take `CCCCCCCCCCCCCCCCCCCCCCCCCC(=O)N[C@@H](CO[C@H]1O[C@H](COC(=O)Nc2ccncc2)[C@H](O)[C@H](O)[C@H]1O)[C@H](O)[C@H](O)CCCCCCCCCCCCCC` [PyrC-α-GalCer, α-GalCer-6″-(pyridin-4-yl)carbamate]: the “IL-2 production (ELISA)” value in [1] is reported as “significantly differ from α-GalCer”. In data set [2] (setting [12]), the “serum IFN-γ levels” value is “significantly higher” and the “serum IL-12 levels” value is given as “significantly higher”. Also, in data set [2] (setting [10]), the “serum IFN-γ levels” value is “significantly higher compared to NU-α-GalCer” and the “serum IL-12 levels” value is on record as “even after 24 hours markedly higher than for NU-α-GalCer; also recorded: significantly higher compared to NU-α-GalCer”. Moreover, in data set [2] (glycolipid pulsed BMDCs, in contrast to 4ClPhC-α-GalCer and NU-α-GalCer), the “course of IFN-γ level over time” value is reported as “increased up to 24 hours after injection”. In data set [6] (setting [13]), the IFN-γ production entry was “slightly elevated”, the IL-4 production entry was “less production”, the IL-12 production entry is given as “slightly elevated” and the IL-13 production entry was “less production”. The Th1-biased cytokine secretion result in [6] (purified human iNKT cells, more IFN-γ and IL-12 and less IL-4 and IL-13 compared to α-GalCer) is reported as “able to induce Th1-biased cytokine secretion”. Further, in data set [4], the “lung nodules / anti-metastatic activity” value is listed as “superior in preventing tumor metastasis; also recorded: reduce the amount of noduli even significantly better”. In addition, the “CD40 and OX40L expression” value in [7] (spleen DCs) was “induces early CD40 and OX40L upregulation”. In addition, the “serum IL-12 levels” value in data set [5] is on record as “significantly higher IL-12 levels than NU-α-GalCer”. For the same compound, the “increase of IL-12 levels” value in [5] (PyrC-α-GalCer administration, mode and comparator not stated at place) is 10 fold. In data set [3], this compound gave a Kd of 25 ± 3 nM.
On to `CCCCCCCCCCCCCCCCCCCCCCCCCC(=O)NC(CC1OC(CO)C(O)C(O)C1O)C(O)C(O)CCCCCCCCCCCCCC` (stereo not drawn) [α-C-GalCer], for which the TCRβ expression result in [1] (2C12, 24 hours after coculture with glycolipid-pulsed CD45.1 BMDCs) was “clear TCRb downregulation”. For the same compound, in data set [1], the “IL-2 production (ELISA)” value was “higher IL-2 levels”. Further, the “half-life in vivo of complex with CD1d” value in [8] is reported as “much longer half-life in vivo”. In addition, the “stability of glycolipid-CD1d complex (IL-2 normalized to 4 hours after wash off)” value in data set [9] is listed as “much slower decay compared to α-GalCer”.
With `CCCCCCCCCCCCCCCCCCCCCCCCCC(=O)N[C@@H](CO[C@H]1O[C@H](CO)[C@H](O)[C@H](O)[C@H]1O)[C@H](O)[C@H](O)CCCCCCCCCCCCCC` [α-GalCer, alpha galactosyl ceramide, reference compound], in data set [7] (dendritic cell surface), the “CD80 and CD86 expression” value is “induced upregulation of both CD80 and CD86”. For the same compound, in [5], the “serum IFN-γ levels” value is “significantly lower” and the “serum IL-12 levels” value is reported as “significantly lower”. For the same compound, the Kd in [3] was 26 nM and 26.4 nM.
